The source made the active and inactive calls. The calls are words filed in the database; no cut-off is given here.
Experiments:
[1] = molecular target: T1, Toll-like receptor 7 (Homo sapiens) (UniProt Q9NYK1); test: Activation of human TLR7 expressed in HEK293XL assessed as fold induction of NF-kappaB activity at 50 ug/ml after 18 hrs by reporter gene assay relative to control
T1 sequence (whole entry): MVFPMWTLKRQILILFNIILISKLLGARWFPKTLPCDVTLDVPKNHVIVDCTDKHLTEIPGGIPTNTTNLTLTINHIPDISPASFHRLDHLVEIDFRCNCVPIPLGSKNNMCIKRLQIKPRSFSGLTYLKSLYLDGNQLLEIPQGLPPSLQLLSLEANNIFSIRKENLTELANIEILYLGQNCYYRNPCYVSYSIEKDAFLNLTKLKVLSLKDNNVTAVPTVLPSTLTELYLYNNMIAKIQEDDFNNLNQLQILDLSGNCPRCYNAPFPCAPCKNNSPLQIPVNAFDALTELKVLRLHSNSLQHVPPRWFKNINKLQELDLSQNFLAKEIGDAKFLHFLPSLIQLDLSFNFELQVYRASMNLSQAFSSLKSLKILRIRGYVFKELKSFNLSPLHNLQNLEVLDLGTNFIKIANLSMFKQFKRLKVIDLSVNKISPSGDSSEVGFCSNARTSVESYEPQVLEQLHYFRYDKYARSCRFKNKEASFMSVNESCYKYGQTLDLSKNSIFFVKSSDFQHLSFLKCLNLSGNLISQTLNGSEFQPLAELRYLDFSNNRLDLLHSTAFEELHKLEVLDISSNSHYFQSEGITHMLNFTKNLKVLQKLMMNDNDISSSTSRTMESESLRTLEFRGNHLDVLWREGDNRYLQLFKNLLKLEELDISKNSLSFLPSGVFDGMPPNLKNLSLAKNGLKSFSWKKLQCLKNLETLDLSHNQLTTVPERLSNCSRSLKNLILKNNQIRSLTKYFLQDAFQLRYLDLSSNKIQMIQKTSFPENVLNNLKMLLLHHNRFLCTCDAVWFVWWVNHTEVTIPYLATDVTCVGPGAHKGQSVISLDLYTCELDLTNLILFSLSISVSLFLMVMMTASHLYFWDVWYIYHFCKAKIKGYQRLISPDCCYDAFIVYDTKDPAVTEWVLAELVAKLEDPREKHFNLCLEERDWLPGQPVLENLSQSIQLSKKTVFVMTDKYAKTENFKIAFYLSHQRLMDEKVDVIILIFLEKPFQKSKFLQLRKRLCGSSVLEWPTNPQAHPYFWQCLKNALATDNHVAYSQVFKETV
Outline: (§1)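 HEK293 cells stably expressing human TLR7 or TLR8, transiently transfected with SEAP reporter plasmid; medium replaced, SIMRA compounds added, 18 h incubation. Supernatant SEAP measured by QuantiBlue; expressed as fold increase in NF-κB activity over PBS control. Tabulated data at 50 μg/mL, representative of three independent experiments.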

PBMC [2] = test: Immunomodulatory activity in human PBMC assessed as induction of IFN-alpha at 100 ug/ml after 24 hrs
PBMC [3] = test: Immunomodulatory activity in human PBMC assessed as induction of TNFalpha at 100 ug/ml after 24 hrs; assay type: functional, cell-based
Outline: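 Human PBMCs plated at 5 × 10^6 cells/mL; compounds dissolved in PBS added at various concentrations, 37 °C for 24 h. Supernatant cytokines/chemokines quantified with human Luminex multiplex kit.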

[4] = molecular target: Toll-like receptor 3 (Homo sapiens) (UniProt O15455); test: Activation of human TLR3 expressed in HEK293 assessed as induction of NF-kappaB activity reporter gene assay; assay type: cell-based
[5] = molecular target: T2, Toll-like receptor 8 (Homo sapiens) (UniProt Q9NR97); test: Activation of human TLR8 expressed in HEK293XL assessed as fold induction of NF-kappaB activity at 50 ug/ml after 18 hrs by reporter gene assay relative to control; outline: as §1
T2 sequence (whole entry): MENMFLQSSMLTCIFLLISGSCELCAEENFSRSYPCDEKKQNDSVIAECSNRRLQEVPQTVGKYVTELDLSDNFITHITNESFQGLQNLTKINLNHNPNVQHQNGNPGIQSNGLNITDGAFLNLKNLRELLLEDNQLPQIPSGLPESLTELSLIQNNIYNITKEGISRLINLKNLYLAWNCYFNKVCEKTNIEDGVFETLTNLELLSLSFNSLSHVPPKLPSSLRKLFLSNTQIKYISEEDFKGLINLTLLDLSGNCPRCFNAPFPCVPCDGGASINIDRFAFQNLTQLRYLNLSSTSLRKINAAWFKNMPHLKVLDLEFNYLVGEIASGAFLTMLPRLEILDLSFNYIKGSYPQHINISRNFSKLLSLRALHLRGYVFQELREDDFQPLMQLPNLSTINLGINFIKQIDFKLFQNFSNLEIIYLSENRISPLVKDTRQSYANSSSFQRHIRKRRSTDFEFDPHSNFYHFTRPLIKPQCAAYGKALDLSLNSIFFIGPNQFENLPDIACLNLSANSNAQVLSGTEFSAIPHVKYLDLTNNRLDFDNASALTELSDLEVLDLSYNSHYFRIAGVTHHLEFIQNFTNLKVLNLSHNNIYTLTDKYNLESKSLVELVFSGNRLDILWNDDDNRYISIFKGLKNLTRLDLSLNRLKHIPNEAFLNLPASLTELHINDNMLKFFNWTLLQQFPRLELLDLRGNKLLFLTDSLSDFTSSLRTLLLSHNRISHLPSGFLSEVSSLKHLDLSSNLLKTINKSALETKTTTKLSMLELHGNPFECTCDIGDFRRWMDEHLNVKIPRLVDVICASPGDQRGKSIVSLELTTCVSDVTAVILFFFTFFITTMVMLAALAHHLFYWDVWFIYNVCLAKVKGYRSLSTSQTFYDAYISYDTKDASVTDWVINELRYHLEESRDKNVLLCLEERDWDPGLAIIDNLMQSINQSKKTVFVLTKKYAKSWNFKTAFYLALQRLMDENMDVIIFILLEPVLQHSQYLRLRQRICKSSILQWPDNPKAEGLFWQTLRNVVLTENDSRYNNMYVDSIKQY

Splenocyte = test: Immunomodulatory activity in C57BL/6 mouse splenocytes bearing TLR7 receptor assessed as IL12 release at 100 ug/ml after 24 hrs by ELISA; assay type: functional, cell-based
Outline: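 C57BL/6 splenocytes in RPMI 1640 with 10% FBS, penicillin/streptomycin, 2 mM L-glutamine, plated at 5 × 10^6 cells/mL; compounds in PBS added, 37 °C for 24 h. Supernatant IL-12 and IL-6 by ELISA; representative of three independent experiments.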

Sequence of Toll-like receptor 3 (Homo sapiens) (O15455 whole entry): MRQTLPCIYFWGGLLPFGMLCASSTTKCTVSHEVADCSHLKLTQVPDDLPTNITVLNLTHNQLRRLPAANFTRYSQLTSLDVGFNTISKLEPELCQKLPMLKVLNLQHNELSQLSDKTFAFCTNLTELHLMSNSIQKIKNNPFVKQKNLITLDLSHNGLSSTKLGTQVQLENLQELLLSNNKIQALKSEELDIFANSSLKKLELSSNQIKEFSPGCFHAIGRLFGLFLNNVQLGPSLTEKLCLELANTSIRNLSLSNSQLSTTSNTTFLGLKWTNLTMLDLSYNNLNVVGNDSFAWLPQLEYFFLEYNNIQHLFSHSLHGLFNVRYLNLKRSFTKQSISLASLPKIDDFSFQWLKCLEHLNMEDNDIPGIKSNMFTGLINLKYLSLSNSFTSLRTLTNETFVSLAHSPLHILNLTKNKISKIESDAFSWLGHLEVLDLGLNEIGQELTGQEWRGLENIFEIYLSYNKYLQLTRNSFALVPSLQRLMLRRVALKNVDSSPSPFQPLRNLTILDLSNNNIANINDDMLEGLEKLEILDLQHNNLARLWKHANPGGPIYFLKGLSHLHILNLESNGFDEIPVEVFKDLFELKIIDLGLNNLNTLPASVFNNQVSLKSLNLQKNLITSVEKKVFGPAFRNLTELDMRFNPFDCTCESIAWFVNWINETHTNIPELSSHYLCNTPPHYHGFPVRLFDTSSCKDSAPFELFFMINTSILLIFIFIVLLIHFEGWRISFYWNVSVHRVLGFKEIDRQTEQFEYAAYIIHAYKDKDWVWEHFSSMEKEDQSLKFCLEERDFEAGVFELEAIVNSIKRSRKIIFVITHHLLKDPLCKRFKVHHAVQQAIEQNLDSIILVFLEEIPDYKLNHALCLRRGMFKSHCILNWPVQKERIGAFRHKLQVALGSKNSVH

| SMILES | fold change (FC) [1] | IFN-alpha (PBMC [2]) [pg/mL] | Activity (PBMC [3]) [pg/mL] | Activity [4] | fold change (FC) [5] | Activity (Splenocyte) |
| --- | --- | --- | --- | --- | --- | --- |
| Nc1ccn([C@@H]2O[C@H](CO[C@H]3[C@@H](O)[C@H](n4cnc5c(N)ncnc54)O[C@@H]3COP(=O)(S)O[C@H]3[C@@H](O)[C@H](n4ccc5c(=O)[nH]c(N)nc54)O[C@@H]3COP(=O)(S)O[C@H]3[C@@H](O)[C@H](n4ccc(=O)[nH]c4=O)O[C@@H]3COP(=O)(S)O[C@H]3[C@@H](O)[C@H](n4cnc5c(N)ncnc54)O[C@@H]3COP(=O)(S)O[C@H]3[C@@H](O)[C@H](n4ccc5c(=O)[nH]c(N)nc54)O[C@@H]3COP(=O)(S)O[C@H]3[C@@H](O)[C@H](n4ccc(=O)[nH]c4=O)O[C@@H]3CO)[C@@H](OP(=O)(S)OC[C@H]3O[C@@H](n4ccc5c(=O)[nH]c(N)nc54)[C@H](O)[C@@H]3OP(=O)(S)OC[C@H]3O[C@@H](n4cnc5c(N)ncnc54)[C@H](O)[C@@H]3OP(=O)(S)OC[C@H]3O[C@@H](n4ccc(=O)[nH]c4=O)[C@H](O)[C@@H]3OP(=O)(S)OC[C@H]3O[C@@H](n4ccc(=O)[nH]c4=O)[C@H](O)[C@@H]3OP(=O)(S)OCC(O)COP(=O)(S)O[C@H]3[C@@H](O)[C@H](n4ccc(=O)[nH]c4=O)O[C@@H]3COP(=O)(S)O[C@H]3[C@@H](O)[C@H](n4ccc(=O)[nH]c4=O)O[C@@H]3COP(=O)(S)O[C@H]3[C@@H](O)[C@H](n4cnc5c(N)ncnc54)O[C@@H]3COP(=O)(S)O[C@H]3[C@@H](O)[C@H](n4ccc5c(=O)[nH]c(N)nc54)O[C@@H]3COP(=O)(S)O[C@H]3[C@@H](O)[C@H](n4ccc(N)nc4=O)O[C@@H]3CO[C@H]3[C@@H](O)[C@H](n4cnc5c(N)ncnc54)O[C@@H]3COP(=O)(S)O[C@H]3[C@@H](O)[C@H](n4ccc5c(=O)[nH]c(N)nc54)O[C@@H]3COP(=O)(S)O[C@H]3[C@@H](O)[C@H](n4ccc(=O)[nH]c4=O)O[C@@H]3COP(=O)(S)O[C@H]3[C@@H](O)[C@H](n4cnc5c(N)ncnc54)O[C@@H]3COP(=O)(S)O[C@H]3[C@@H](O)[C@H](n4ccc5c(=O)[nH]c(N)nc54)O[C@@H]3COP(=O)(S)O[C@H]3[C@@H](O)[C@H](n4ccc(=O)[nH]c4=O)O[C@@H]3CO)[C@H]2O)c(=O)n1 (some centres not stated) | 17.5 | 183 | 0 | inactive | 1.6 | Active |
| Nc1ccn([C@@H]2O[C@H](COP(=O)(S)O[C@H]3[C@@H](O)[C@H](n4cnc5c(N)ncnc54)O[C@@H]3COP(=O)(S)O[C@H]3[C@@H](O)[C@H](n4ccc5c(=O)[nH]c(N)nc54)O[C@@H]3COP(=O)(S)O[C@H]3[C@@H](O)[C@H](n4ccc(N)nc4=O)O[C@@H]3COP(=O)(S)O[C@H]3[C@@H](O)[C@H](n4ccc5c(=O)[nH]c(N)nc54)O[C@@H]3COP(=O)(S)O[C@H]3[C@@H](O)[C@H](n4ccc(=O)[nH]c4=O)O[C@@H]3COP(=O)(S)O[C@H]3[C@@H](O)[C@H](n4ccc5c(=O)[nH]c(N)nc54)O[C@@H]3COP(=O)(S)O[C@H]3[C@@H](O)[C@H](n4cnc5c(N)ncnc54)O[C@@H]3COP(=O)(S)O[C@H]3[C@@H](O)[C@H](n4cnc5c(N)ncnc54)O[C@@H]3CO)[C@@H](OP(=O)(S)OC[C@H]3O[C@@H](n4ccc(=O)[nH]c4=O)[C@H](O)[C@@H]3OP(=O)(S)OC[C@H]3O[C@@H](n4ccc(=O)[nH]c4=O)[C@H](O)[C@@H]3OP(=O)(S)OCC(O)COP(=O)(S)O[C@H]3[C@@H](O)[C@H](n4ccc(=O)[nH]c4=O)O[C@@H]3COP(=O)(S)O[C@H]3[C@@H](O)[C@H](n4ccc(=O)[nH]c4=O)O[C@@H]3COP(=O)(S)O[C@H]3[C@@H](O)[C@H](n4ccc(N)nc4=O)O[C@@H]3COP(=O)(S)O[C@H]3[C@@H](O)[C@H](n4cnc5c(N)ncnc54)O[C@@H]3COP(=O)(S)O[C@H]3[C@@H](O)[C@H](n4ccc5c(=O)[nH]c(N)nc54)O[C@@H]3COP(=O)(S)O[C@H]3[C@@H](O)[C@H](n4ccc(N)nc4=O)O[C@@H]3COP(=O)(S)O[C@H]3[C@@H](O)[C@H](n4ccc5c(=O)[nH]c(N)nc54)O[C@@H]3COP(=O)(S)O[C@H]3[C@@H](O)[C@H](n4ccc(=O)[nH]c4=O)O[C@@H]3COP(=O)(S)O[C@H]3[C@@H](O)[C@H](n4ccc5c(=O)[nH]c(N)nc54)O[C@@H]3COP(=O)(S)O[C@H]3[C@@H](O)[C@H](n4cnc5c(N)ncnc54)O[C@@H]3COP(=O)(S)O[C@H]3[C@@H](O)[C@H](n4cnc5c(N)ncnc54)O[C@@H]3CO)[C@H]2O)c(=O)n1 (some centres not stated) | 20.7 | 123 | 1.7 | inactive | 0.5 | Active |

Reference: ChEMBL document CHEMBL1154352, “Toll-like receptor 7 selective synthetic oligoribonucleotide agonists: synthesis and structure-activity relationship studies” (J Med Chem, 2009)
